Assay results as given in paper PMC11932705 (Results in chemistry, 2024).
Entries after “also recorded” stand apart in the source; their conditions may differ.

Test system: adult S. mansoni
Assay: Single-concentration phenotypic severity score assay on adult worms
Assay type: cell-based, Schistosoma mansoni
Conditions: severity score assay at 5 μM
In short: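 Adult S. mansoni were exposed to test compound at 5 μM. Adherence, shape, density and mobility were scored visually at 2, 5, 24 and 48 h using a constrained set of phenotypic descriptors, each typically valued 1. The descriptor values were summed into a severity score from 0 (no activity) to 4 (maximal activity). Each compound was screened twice as a singleton and representative data are reported.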

Structure (SMILES)	Antischistosomal activity in words
O=C(Nc1cccc(C(F)(F)F)c1)c1cccc(C(F)(F)F)c1 [compound 33, 3-(Trifluoromethyl)-N-(3-(trifluoromethyl)phenyl)benzamide]	potency is lost
O=C(Nc1cc(C(F)(F)F)cnn1)c1ccc(C(F)(F)F)cc1 [compound 49, 4-(Trifluoromethyl)-N-(5-(trifluoromethyl)pyridazin-3-yl)benzamide]	abolished activity; also recorded: inactive against the worm
